Compound activity (PubChem BioAssay)
M5 antag = CHRM5 antagonism in calcium assay. P08912. CHO-hM5 cells, Fluo-8 calcium fluorescence, ACh EC80. inhibition, % at 3 µM. 360,000 tested, 0.59% active. AID 624040;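 active = inhibition above a per-plate cutoff, the mean of that plate's test compounds plus 3 SD, cut at about 27% in these data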;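 also: 0% = acetylcholine EC80 with DMSO and 100% = DMSO without agonist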
Target sequence (P08912 whole entry, looked up): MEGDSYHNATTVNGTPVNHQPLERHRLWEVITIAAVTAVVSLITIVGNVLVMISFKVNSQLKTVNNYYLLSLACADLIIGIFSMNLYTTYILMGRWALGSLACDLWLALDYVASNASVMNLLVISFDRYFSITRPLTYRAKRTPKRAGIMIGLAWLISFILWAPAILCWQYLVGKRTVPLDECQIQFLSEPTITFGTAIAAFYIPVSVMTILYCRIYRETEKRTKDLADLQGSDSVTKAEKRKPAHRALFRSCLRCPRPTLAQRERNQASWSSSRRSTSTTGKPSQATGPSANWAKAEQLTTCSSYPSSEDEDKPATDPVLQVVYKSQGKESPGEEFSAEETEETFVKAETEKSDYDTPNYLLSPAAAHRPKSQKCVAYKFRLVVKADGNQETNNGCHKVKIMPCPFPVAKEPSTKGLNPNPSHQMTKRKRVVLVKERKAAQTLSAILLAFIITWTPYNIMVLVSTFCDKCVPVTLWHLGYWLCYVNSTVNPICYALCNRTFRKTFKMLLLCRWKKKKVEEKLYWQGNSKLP
CHRM1 antagonist = human CHRM1 antagonism; P11229; CHO-K1 hM1, Fluo-8 calcium fluorescence, ACh EC80 antagonist; inhibition, % at 3 µM; 360,000 tested, 1.3% active;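 active = percent inhibition above its own plate's cutoff, namely the mean of that plate's compound wells plus 3 SD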;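 also: peak over basal fluorescence ratio during 140 s after agonist addition; 0% = ACh EC80 plus DMSO and 100% = DMSO alone without agonist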
M5 PAM = potentiates acetylcholine response at human M5 receptor | CHO-K1 hM5, Fluo-8 calcium, ACh EC20 PAM; 0% = ACh EC20, 100% = ACh EC100 | activation, % at 3 µM | 360,000 tested, 0.3% active | AID 624038;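 active = activation above the run cutoff, the mean activation of all test compounds plus 3 SD, cut at about 18% in these data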
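Replicates: One well per compound, no replicates | System: Human M5 receptor in CHO-K1 cells | Benchmarks: Low control EC20 acetylcholine (0%), high control EC100 acetylcholine (100%) | Probe or stimulus: Acetylcholine, EC20 level | Times: Fluo-8 loading 80 min at 37 °C plus 30 min room temperature | Signal: Intracellular calcium via Fluo-8 fluorescence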
CHRM5 agonist = agonists of human muscarinic M5 receptor (CHRM5). P08912. CHO-K1 hM5 cells, Fluo-8 calcium fluorescence; 0% DMSO wells, 100% maximal acetylcholine response. activation, % at 3 µM. 360,000 tested, 0.19% active;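 active = activation above the run's mean over test compounds plus 3 SD, cut at about 23% in these data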;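 also: signal is peak over basal fluorescence ratio across the kinetic read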
M1 ag = human M1 muscarinic receptor agonism. P11229. CHO-K1 hM1, Fluo-8 calcium fluorescence, agonist mode; 0% DMSO, 100% acetylcholine EC100. activation, % at 3 µM. 360,000 tested, 0.33% active;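 active = activation above the run's mean compound activation plus 3 SD, cut at about 16% in these data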;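 also: peak over basal fluorescence ratio within a 140 s kinetic read after compound addition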
CHRM1 PAM = positive allosteric modulators of human M1 muscarinic receptor. activation, % at 3 µM. 360,000 tested, 0.088% active. P11229. CHO-K1 hM1, Fluo-8 calcium fluorescence, ACh EC20; 0% = ACh EC20, 100% = maximal ACh; in the data active = activation above about 19%, passing the limit was not always enough
* marks the source's active call; other numbers are inactive results. A selection: hits, their analogues and other compounds. The true share with any hit is near 2%.

How did OCCNc1ncnc2c1cnn2Cc1ccccc1 do in these assays?
M5 antag: 13; CHRM1 antagonist: 6; M5 PAM: -2; CHRM5 agonist: -4; M1 ag: 4; CHRM1 PAM: 16

How did O=S(=O)(c1ccc2c(c1)OCCO2)N1CCC(n2nnc3cc(C(F)(F)F)ccc32)CC1 do in these assays?
M5 antag: 11; CHRM1 antagonist: 31*; M5 PAM: -43; CHRM5 agonist: -9; M1 ag: 1; CHRM1 PAM: -10

How did Cc1noc(C)c1C(=O)OCC(=O)NC1CC1 do in these assays?
M5 antag: 2; CHRM1 antagonist: 14*; M5 PAM: 3; CHRM5 agonist: 1; M1 ag: 0; CHRM1 PAM: -6

Results for CSCCC(C(=O)Nc1c(C)cccc1C)N(Cc1ccccc1)Cc1ccccc1 (stereo not given) ?
M5 antag: -6; CHRM1 antagonist: -16; M5 PAM: 6; CHRM5 agonist: 4; M1 ag: 2; CHRM1 PAM: -4

Results for COc1ccc(OCCCC(=O)OCC(=O)Nc2sccc2C(N)=O)cc1 ?
M5 antag: 21; CHRM1 antagonist: 22; M5 PAM: -32; CHRM5 agonist: 4; M1 ag: 2; CHRM1 PAM: -13

Results for COc1ccc(CN(C)CC2CCCN(CCc3ccc(F)cc3)C2)cc1OC (stereo not given) ?
M5 antag: -8; CHRM1 antagonist: -14; M5 PAM: -4; CHRM5 agonist: -10; M1 ag: -9; CHRM1 PAM: 4

What do the screens show for `CN(CC(=O)Nc1ccccc1Br)C(=O)c1ccccc1OCc1ccc(Cl)cc1`?
M5 antag: 3; CHRM1 antagonist: 11; M5 PAM: -11; CHRM5 agonist: -6; M1 ag: -6; CHRM1 PAM: -7

How did NC(=O)COC(=O)CC12CC3CC(CC(C3)C1)C2 do in these assays?
M5 antag: 4; CHRM1 antagonist: 9; M5 PAM: 3; CHRM5 agonist: -2; M1 ag: -4; CHRM1 PAM: -1

How did CCCCc1nc2cc(C(=O)NCc3nccn3CC)ccc2o1 do in these assays?
M5 antag: 5; CHRM1 antagonist: 87*; M5 PAM: -15; CHRM5 agonist: -10; M1 ag: -6; CHRM1 PAM: -24

What do the screens show for `CC(C)Cn1c(-c2ccc(F)cc2)n[nH]c1=S`?
M5 antag: 3; CHRM1 antagonist: 3; M5 PAM: -4; CHRM5 agonist: -10; M1 ag: -5; CHRM1 PAM: 0

Results for Cc1cccc(C=Nc2ccc3c4c(cccc24)CC3)c1O ?
M5 antag: 24; CHRM1 antagonist: 12; M5 PAM: -9; CHRM5 agonist: 34*; M1 ag: 3; CHRM1 PAM: -3

Results for CCN(CC)CCCNC(=O)CNC(=O)c1nn(-c2ccc(OC)cc2)c(=O)c2ccccc12 ?
M5 antag: 6; CHRM1 antagonist: 45*; M5 PAM: -1; CHRM5 agonist: -9; M1 ag: -4; CHRM1 PAM: -13

Results for Cc1ccc(Cc2c(C(C)(C)C)nc3cc(C)c(Br)c(C)n23)cc1 ?
M5 antag: -8; CHRM1 antagonist: 3; M5 PAM: 7; CHRM5 agonist: 5; M1 ag: -3; CHRM1 PAM: -1

How did COc1ccc(NC(=S)Nc2cccc([N+](=O)[O-])c2)cc1 do in these assays?
M5 antag: 0; CHRM1 antagonist: -10; M5 PAM: -2; CHRM5 agonist: 2; M1 ag: 0; CHRM1 PAM: 8

How did O=C(COc1ccccc1)NC(=S)Nc1ccc2c3c(cccc13)CC2 do in these assays?
M5 antag: 11; CHRM1 antagonist: -15; M5 PAM: 4; CHRM5 agonist: 2; M1 ag: 0; CHRM1 PAM: 11

Results for CN(C)CCCNc1ncnc2scc(-c3ccccc3)c12 ?
M5 antag: 23; CHRM1 antagonist: 48*; M5 PAM: -25; CHRM5 agonist: -20; M1 ag: -7; CHRM1 PAM: -24

How did Cc1nc2nc(SCC(=O)NCCCN3CCCC3)nn2c(C)c1Cc1ccccc1Cl do in these assays?
M5 antag: 26; CHRM1 antagonist: 81*; M5 PAM: -15; CHRM5 agonist: -9; M1 ag: -12; CHRM1 PAM: -37

Results for O=c1c2ccccc2nnn1CSc1nnc(COc2ccc(Cl)cc2)n1Cc1ccco1 ?
M5 antag: -3; CHRM1 antagonist: -1; M5 PAM: 0; CHRM5 agonist: -2; M1 ag: -4; CHRM1 PAM: 1

How did O=c1[nH]cnc2c1C(c1ccccc1[N+](=O)[O-])c1c(nc[nH]c1=O)O2 do in these assays?
M5 antag: -13; CHRM1 antagonist: -7; M5 PAM: 21*; CHRM5 agonist: 0; M1 ag: -6; CHRM1 PAM: 3

Results for O=C(NCCCNC(=O)c1ccco1)c1ccc(F)cc1 ?
M5 antag: 10; CHRM1 antagonist: 1; M5 PAM: -2; CHRM5 agonist: -2; M1 ag: -3; CHRM1 PAM: 4

How did COC(=O)[C@H](CC(C)C)NC(=O)/C=C/[C@H]1O[C@@H](n2cc(C)c(=O)[nH]c2=O)C[C@@H]1O do in these assays?
M5 antag: -5; CHRM1 antagonist: -2; M5 PAM: -5; CHRM5 agonist: 2; M1 ag: 0; CHRM1 PAM: -9

Results for CNC(=O)c1cn2c3c(ccc(Cl)c3c1=O)OC(C)C2 (stereo not given) ?
M5 antag: 6; CHRM1 antagonist: -9; M5 PAM: -4; CHRM5 agonist: -2; M1 ag: -4; CHRM1 PAM: 0

What do the screens show for `C=Cn1cc[n+](CC(=O)c2ccc(-c3ccccc3)cc2)c1`?
M5 antag: -4; CHRM1 antagonist: -2; M5 PAM: 5; CHRM5 agonist: -8; M1 ag: -9; CHRM1 PAM: -7

Results for CC(C)(C)c1ccc(-n2ncc3c2CCCC3NC(=O)C2(C(N)=O)CC2)cc1 (stereo not given) ?
M5 antag: 28*; CHRM1 antagonist: 18; M5 PAM: -13; CHRM5 agonist: 3; M1 ag: 6; CHRM1 PAM: -3

What do the screens show for `CCN1CCN(C(=O)c2cc(COc3ccc4ncccc4c3)on2)CC1`?
M5 antag: 5; CHRM1 antagonist: 10; M5 PAM: -13; CHRM5 agonist: 8; M1 ag: 3; CHRM1 PAM: -2

What do the screens show for `CCN(C(=O)/C=C/c1ccc2c(c1)OCO2)c1ccccc1`?
M5 antag: 1; CHRM1 antagonist: -15; M5 PAM: 20*; CHRM5 agonist: -5; M1 ag: -11; CHRM1 PAM: 5
